NR3A LBD binder – modulates the human NR3A ligand-binding domain. NR3A LBD differential scanning fluorimetry, Tm shift; 0% = protein alone, 100% = glycine-bound protein. Tm shift relative to glycine control, % at 25 µM. actives 2.5% (n = 340,000);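 active means melting temperature shift of at least 10% of the positive control shift, at one fixed dose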
Beta apoptosis – blocks beta cell apoptosis | INS-1E cytokine-induced death, ATP luminescence, 48 h; percent of positive-control rescue, neutral wells zero | protection from apoptosis, % (test concentration not listed) | actives 0.8% (n = 300,000) | AID 435005;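 active means Every replicate reaches about 75%, or at least half do and their mean reaches it too, limit read from the data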;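 further: 0% = cytokine-treated negative control wells and 100% = positive control rescue; higher means more ATP so stronger rescue from cytokine killing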
CSC inhib – blocks cancer stem cells. cancer stem cell-like cells viability, luminescence. inhibition, % at 7.5 µM. actives 1.1% (n = 300,000). AID 2717; in the data active means inhibition above about 75%; tested in HMLE shEcad cells
PREPL inhibitor – inhibits the human prolyl oligopeptidase-like enzyme | Q4J6C6 | recombinant PREPL, fluorescence polarization activity-based probe | inhibition, % at 5.96 µM | actives 0.68% (n = 320,000) | AID 2751; in the data active means inhibition above about 43%;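 further: 0% = enzyme with DMSO and 100% = wells lacking enzyme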
Target sequence (Q4J6C6 whole entry, looked up): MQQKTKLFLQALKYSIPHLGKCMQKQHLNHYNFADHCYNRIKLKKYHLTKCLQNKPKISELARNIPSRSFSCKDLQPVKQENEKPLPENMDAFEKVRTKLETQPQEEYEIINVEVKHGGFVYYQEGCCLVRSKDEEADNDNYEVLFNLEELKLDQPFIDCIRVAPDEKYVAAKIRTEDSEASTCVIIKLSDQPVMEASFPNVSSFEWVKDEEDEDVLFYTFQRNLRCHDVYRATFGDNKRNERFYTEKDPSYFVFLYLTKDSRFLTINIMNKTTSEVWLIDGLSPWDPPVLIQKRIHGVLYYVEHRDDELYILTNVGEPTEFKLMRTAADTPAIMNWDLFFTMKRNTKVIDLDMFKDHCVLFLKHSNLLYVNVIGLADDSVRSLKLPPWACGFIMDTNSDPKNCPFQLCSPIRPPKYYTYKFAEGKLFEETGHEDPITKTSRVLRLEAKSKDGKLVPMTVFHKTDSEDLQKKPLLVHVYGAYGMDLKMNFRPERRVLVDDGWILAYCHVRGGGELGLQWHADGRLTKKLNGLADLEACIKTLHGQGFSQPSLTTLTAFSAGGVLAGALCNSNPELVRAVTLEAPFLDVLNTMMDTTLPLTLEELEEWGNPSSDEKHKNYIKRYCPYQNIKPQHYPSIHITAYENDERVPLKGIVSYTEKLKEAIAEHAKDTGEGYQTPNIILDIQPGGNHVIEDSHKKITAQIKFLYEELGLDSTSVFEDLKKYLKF
T cruzi inh – blocks replication of Trypanosoma cruzi; T. cruzi beta-gal in NIH3T3, luminescence, 90 h; inhibition, % (no concentration beside the values); actives 1.4% (n = 300,000);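 active means mean inhibition across valid replicates above about 55%, limit read from the data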;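 further: signal also drops with host cell toxicity which is not excluded here; 0% = plate median of DMSO wells and 100% = zero luminescence signal; higher percent means less beta-gal luminescence so fewer parasites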
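System: NIH/3T3 fibroblasts plus reporter T. cruzi. Medium: DMEM plus 2% FBS. Probe or stimulus: 5000 reporter trypomastigotes per well. Compound: single 50 nL compound addition per well in DMSO. Incubation: co-culture of at least 90 h after 3 h attachment. Detection: GalScreen β-gal luminescence, detergent lysis, 60 min. Evaluation: parasite load inhibition, %.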
CHOP inhibitor – CHOP inhibition in unfolded protein response | CHO-K1 CHOP-promoter luciferase, tunicamycin-induced, 15-18 h | inhibition, % at 10 µM | actives 3.8% (n = 220,000);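 active means compounds that reduced the stress-induced luciferase reporter signal by more than about 70% of percent inhibition, limit read from the data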;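 further: 0% = tunicamycin plus vehicle and 100% = wells without tunicamycin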
CHOP inh conf – confirmation of CHOP induction inhibitors. shares compounds with CHOP inhibitor. CHO-CHOP promoter luciferase reporter, tunicamycin-induced, luminescence. inhibition, % at 10 µM. actives 45% (n = 2,100). AID 504437;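 active means mean of three repeat readings of reporter signal inhibition above a set limit, cut at about 70% in these data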;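 further: 0% = tunicamycin plus vehicle and 100% = wells lacking tunicamycin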
The depositor's hits bear a star; ? = inconclusive; . = not tested or not shown. Compounds with a hit are over-represented: about 6.7% of the library has one in this group of screens.

SMILES	NR3A LBD binder	Beta apoptosis	CSC inhib	PREPL inhibitor	T cruzi inh	CHOP inhibitor	CHOP inh conf
O=[N+]([O-])c1cccc(-c2csc(N/N=C/c3cccc(O)c3)n2)c1	23.8*	3.5	87.0*	24.3	?	106.4*	5.7
COc1ccc(NC(=O)C(=O)c2cn(CC(=O)N3CCOCC3)c3ccccc23)cc1OC	0.3	-6.2	-4.8	3.2	-8.4	.	.
CC(C)c1ccc(CC(C)C2C3=C(CCCC3=O)OC3=C2C(=O)CCC3)cc1 (centres undefined)	2.6	12.0	41.3	13.5	20.1	103.9*	58.1
OC(CNCC(c1ccc(Cl)cc1Cl)c1c[nH]c2ccccc12)c1ccccc1 (centres undefined)	23.8*	68.2	103.9*	23.2	82.1*	106.8*	125.0*
Cc1cccc(/C=C/C(=O)c2cc(Br)ccc(=O)c2O)c1	-0.5	38.0	102.9*	6.6	43.0	101.9*	99.8*
CN(CC(=O)Nc1ccccc1C(F)(F)F)C(=O)COc1ncnc2ccccc12	-2.2	-4.0	-2.0	3.6	1.4	-27.1	.
COc1ccc([N+](=O)[O-])cc1NS(=O)(=O)c1ccc(Cl)c(C(=O)Nc2sc3c(c2C#N)CCCCC3)c1	.	1.7	24.5	6.5	-14.8	105.0*	52.0
COc1ccc([N+](=O)[O-])cc1N(CC(=O)NCCC1=CCCCC1)S(C)(=O)=O	-1.1	-0.6	-14.2	-5.7	20.2	26.3	.
CC(C)C[C@H](N)c1nnc(S(=O)(=O)Cc2ccc(F)cc2)o1	1.0	12.5	76.9*	-7.0	-6.1	103.0*	47.2
Nc1nc(Cl)cc(N2CCCC2)n1	0.8	-9.8	1.0	5.8	-13.9	-17.4	.
O=C(CSc1nnnn1-c1ccc(Cl)cc1)NC(=O)Nc1ccc2c(c1)OCCO2	-2.5	-6.8	13.1	-6.5	22.0	99.8*	51.0
CC(C)C[C@H](N)c1nnc(SCC(=O)Nc2ccc(Br)cc2)o1	2.0	-5.9	-25.1	8.5	-0.4	.	.
CC(=O)c1ccc(N2C(=NC(=O)CCC3CCCC3)SC3CS(=O)(=O)CC32)cc1 (centres undefined)	1.6	-4.8	-2.3	-1.7	7.7	.	.
O=C(c1ccccc1)c1cc(Cl)ccc1N1C(=O)C=CC1=O	1.2	.	.	.	.	105.7*	-10.3
COc1cc(NC(=O)c2ccco2)c(C(=O)OCC(=O)c2c[nH]c3ccccc23)cc1OC	14.1*	42.6	82.8*	-21.4	5.7	106.7*	41.7
COC(=O)c1cc(NC(=S)Nc2cc(Cl)cc(Cl)c2)cc(C(=O)OC)c1	16.1*	-12.7	28.6	3.4	21.3	101.3*	98.6*
COC(=O)[C@@]12CCCN1[C@H](c1ccc(-c3ccccc3)cc1)[C@@H]1C(=O)N(C)C(=O)[C@@H]12	2.3	-11.3	-9.1	9.2	-2.1	.	.
CC(C)COC(=O)c1cccc2c1-c1ccccc1/C2=N\O	6.3	-2.3	120.1*	-10.2	5.9	101.5*	63.9
CCc1noc(C)c1C(=O)N1CCSC1=Nc1cccc(Cl)c1C	-7.1	2.7	5.3	-4.6	16.2	.	.
CC(C)C(=O)Nc1nnc(SCC(=O)NC2CCCC2)s1	0.6	-1.6	-9.5	4.2	-6.8	.	.
O=C(Nc1ccc([N+](=O)[O-])cc1)Nc1nc(-c2ccc(Cl)s2)cs1	416.3*	128.6*	97.1*	4.7	46.4	106.7*	82.8*
O=c1[nH]c(=O)n(Cc2ccco2)c2c1C(C(F)(F)F)(C(F)(F)F)N=C(c1ccc(F)cc1)N2	2.2	102.2*	30.9	7.3	-36.1	100.5*	86.8*
COc1ccc(/C=c2\sc3nc(-c4ccccc4OC)nn3c2=O)c(OC)c1	3.1	3.3	9.0	-2.8	-5.9	102.2*	21.2
O=C(Nc1nnc(COc2ccc(F)cc2)s1)Nc1ccccc1F	-0.2	-3.8	18.0	21.9	17.2	99.2*	2.4
N=c1c2c(-c3ccccc3)c(-c3ccccc3)n(Cc3ccco3)c2ncn1CCO	-2.1	9.4	37.2	9.7	34.3	-19.3	.
SMILES	NR3A LBD binder	Beta apoptosis	CSC inhib	PREPL inhibitor	T cruzi inh	CHOP inhibitor	CHOP inh conf
CCC(=O)Nc1cc(=O)[nH]c2nc(-c3ccc(Cl)cc3)nn12	0.1	-3.6	7.6	27.4	3.2	-8.5	.
Cc1cc(Sc2ncnc(N)c2[N+](=O)[O-])ncn1	-1.2	-40.8	37.0	7.6	53.3	106.2*	60.6
O=C(/C=C/c1ccc(-c2ccccc2)o1)c1ccccc1	-8.0	-8.7	19.0	3.7	6.0	97.6*	-27.4
Cc1cc(C)cc(-n2c(N)c(C(=O)Nc3c(C)n(C)n(-c4ccccc4)c3=O)c3nc4ccccc4nc32)c1	-7.1	38.8	12.1	6.5	56.2*	104.9*	38.7
CC(=O)Nc1ccc(NC(=O)Nc2cccc3ccccc23)cc1	0.1	-3.7	-10.5	15.5	4.6	.	.
CCN(CC)c1ccc2c(O)cc(=O)oc2c1	-0.3	-1.6	9.2	29.2	5.7	3.0	.
Cc1ccc(COc2ccc(Br)cc2/C=N/O)cc1	-30.0	-10.1	77.7*	-7.8	17.0	109.7*	104.5*
CNc1nc(Sc2cccc(C(F)(F)F)c2)cc(C(F)(F)F)n1	-3.1	1.5	31.7	16.2	-1.3	101.1*	98.5*
Cn1ncc2c(O/N=C(\N)c3ccc(C(C)(C)C)cc3)ncnc21	3.0	109.7*	108.0*	15.0	64.1*	98.9*	85.4*
CCc1ccc(NC(=O)CSc2nccn(-c3ccc4c(c3)OCCO4)c2=O)cc1	0.5	.	.	.	41.2	.	.
O=C(COC(=O)/C=C/c1cccc(C(F)(F)F)c1)NCc1ccco1	2.0	4.5	-11.7	-4.0	-12.4	.	.
Cc1ccc(C)c(C(=O)Cn2ncc(Cl)c(Cl)c2=O)c1	0.3	-11.9	56.4	19.2	-25.1	110.7*	-24.5
Cc1cc(C)c(S(=O)(=O)NCCn2ccc3ccccc32)c(C)c1	-2.5	2.0	30.3	-38.2	11.1	107.0*	23.5
CC(=O)OCC1O[C@@H](O[C@@H]2C[C@H]3C(C)(C)[C@H](OC(C)=O)CC[C@]3(C)[C@H]3CC[C@]45C[C@]4(CC[C@H]5[C@@H](C)C[C@@H](O)[C@H](O)C(C)(C)O)[C@@]32C)[C@H](O)[C@@H](O)[C@@H]1O (some centres undefined)	.	110.6*	102.0*	10.7	42.7	106.0*	120.3*
O=C(CN1CCCC1)N1c2ccccc2Sc2ccc(C(F)(F)F)cc21	-6.7	2.4	-0.1	-2.5	16.8	16.6	.
CCCOc1ccc(N2C(=O)CC(NNC(=O)c3ccc(COc4ccccc4)o3)C2=O)cc1 (centres undefined)	-1.5	10.8	-2.7	-8.7	3.9	101.6*	19.3
